ChEMBL document CHEMBL1275392, “Assessment of chemoselective neoglycosylation methods using chlorambucil as a model” (2010)

Tests used:
A549 = experiment: Growth inhibition of human A549 cells expressing p53 after 7 days by celltiter-glo assay; format: functional; conditions: A549, 168 h
SK-OV-3 = experiment: Growth inhibition of human SKOV3 cells after 7 days by celltiter-glo assay; format: functional; conditions: SK-OV-3, 168 h
MCF7 = experiment: Growth inhibition of human MCF7 cells after 7 days by celltiter-glo assay; format: functional; conditions: MCF7, 168 h
[1] = Growth inhibition of human p53 deficient Hep3B cells after 7 days by celltiter-glo assay; format: functional, Hep 3B2; conditions: 168 h
How it was run: (§1)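 Cells seeded at 500 per well in 384-well plates. Compounds came from 30 mM DMSO stocks, serially diluted and tested in quadruplicate. Incubation was 7 d at 37 °C under 5% CO2. Calcein AM (10 μM) and EthD-1 were added, followed by a fluorescence read. CellTiter-Glo lysis was then done for 10 min at room temperature, with a luminescence read. GI50 came from curve fitting.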

DU-145 = experiment: Growth inhibition of human DU145 cells after 7 days by celltiter-glo assay; format: functional; conditions: DU-145, 168 h
SF-268 = experiment: Growth inhibition of human SF268 cells after 7 days by celltiter-glo assay; format: functional; conditions: SF-268, 168 h
HT-29 = experiment: Growth inhibition of human HT-29 cells after 7 days by celltiter-glo assay; format: functional; conditions: HT-29, 168 h
HCT-15 = experiment: Growth inhibition of human HCT15 cells after 7 days by celltiter-glo assay; format: functional; conditions: HCT-15, 168 h
[2] = Growth inhibition of human p53 deficient H1299 cells after 7 days by celltiter-glo assay; format: functional; conditions: NCI-H1299, 168 h; how it was run: as §1
NCI-H460 = experiment: Growth inhibition of human NCI-H460 cells after 7 days by celltiter-glo assay; format: functional; conditions: NCI-H460, 168 h

SMILES | GI50 (A549) | GI50 (SK-OV-3) | GI50 (MCF7) | GI50 [1] | GI50 (DU-145) | GI50 (SF-268) | GI50 (HT-29) | GI50 (HCT-15) | GI50 [2] | GI50 (NCI-H460)
CON(CCCc1ccc(N(CCCl)CCCl)cc1)[C@@H]1O[C@H](CO)[C@@H](O)[C@H](O)[C@H]1F | 2.6 µM | 2 µM | 7.3 µM | 3.2 µM | 4.2 µM | 2.2 µM | 2.4 µM | 1.08 µM | 1.2 µM | 6.4 µM
CON(CCCc1ccc(N(CCCl)CCCl)cc1)[C@@H]1O[C@H](CO[C@@H]2O[C@H](CO)[C@H](O)[C@H](O)[C@H]2O)[C@@H](O)[C@H](O)[C@H]1O | 40 µM | 27 µM | 21 µM | 29 µM | 36 µM | 16.3 µM | 27.4 µM | 20 µM | 17.8 µM | 45.5 µM
CON(CCCc1ccc(N(CCCl)CCCl)cc1)C1OC[C@H](O)[C@@H](O)[C@H]1O (stereo not given in full) | 2.2 µM | 1.8 µM | 0.94 µM | 3 µM | 3.9 µM | 1.2 µM | 2.4 µM | 0.95 µM | 0.88 µM | 5.8 µM
CON(CCCc1ccc(N(CCCl)CCCl)cc1)C1O[C@H](CO)[C@@H](O)[C@H](O)[C@@H]1O (stereo not given in full) | 3.5 µM | 2.3 µM | 1.9 µM | 3.2 µM | 5.1 µM | 1.8 µM | 2.6 µM | 1.9 µM | 1.01 µM | 7.8 µM
CON(CCCc1ccc(N(CCCl)CCCl)cc1)[C@H]1O[C@H](CO)[C@H](O)[C@H](O)[C@@H]1O | 2.6 µM | 2 µM | 1.5 µM | 2.4 µM | 3.3 µM | 1.7 µM | 1.8 µM | 2.2 µM | 3 µM | 5 µM
CON(CCCc1ccc(N(CCCl)CCCl)cc1)C1O[C@@H](CO)[C@H](O)[C@H](O)[C@@H]1O (stereo not given in full) | 3.5 µM | 3.1 µM | 9 µM | 2.5 µM | 6 µM | 3.2 µM | 2.2 µM | 1.7 µM | 1.3 µM | 10.4 µM
C[C@H]1O[C@@H](NNC(=O)CCCc2ccc(N(CCCl)CCCl)cc2)[C@H](O)[C@@H](O)[C@H]1O | 28 µM | 22 µM | 6.3 µM | 11 µM | 24 µM | 5.8 µM | 16.7 µM | > 100 µM | 8.7 µM | 51 µM
CON(CCCc1ccc(N(CCCl)CCCl)cc1)[C@H]1O[C@H](COCc2ccccc2)[C@@H](OCc2ccccc2)[C@@H]1OCc1ccccc1 | > 100 µM | > 100 µM | 82 µM | > 100 µM | > 100 µM | 80 µM | 47 µM | 64 µM | > 100 µM | > 100 µM
CON(CCCc1ccc(N(CCCl)CCCl)cc1)C1OC[C@@H](O)[C@@H](O)[C@H]1O (stereo not given in full) | 2.8 µM | 2 µM | 1.1 µM | 2.4 µM | 3.8 µM | 1.9 µM | 2.3 µM | 1.8 µM | 3.6 µM | 5.9 µM
CON(CCCc1ccc(N(CCCl)CCCl)cc1)[C@H]1O[C@@H](CO)[C@H](O)[C@@H](O)[C@@H]1O | 6.8 µM | 4.5 µM | 1.8 µM | 5 µM | 7 µM | 2.2 µM | 4.6 µM | 2.8 µM | 1.6 µM | 14.3 µM
CON(CCCc1ccc(N(CCCl)CCCl)cc1)C1C[C@@H](O)[C@@H](O)[C@@H](CO)O1 (stereo not given in full) | 3.2 µM | 2.4 µM | 1.04 µM | 3.3 µM | 5 µM | 2.2 µM | 3.5 µM | 1.6 µM | 1.5 µM | 6.6 µM
CON(CCCc1ccc(N(CCCl)CCCl)cc1)C1O[C@@H](CO)[C@@H](O)[C@@H](O)[C@@H]1O (stereo not given in full) | 4.8 µM | 4.1 µM | 1.3 µM | 3.8 µM | 5.5 µM | 2 µM | 3.7 µM | 2.3 µM | 1.4 µM | 10.4 µM
[O-]/[N+](=C\[C@@H](O)[C@H](O)CO)CCCc1ccc(N(CCCl)CCCl)cc1 | 3 µM | 2.6 µM | 2 µM | 1.7 µM | 3.6 µM | 1.2 µM | 3.2 µM | 2.5 µM | 1.07 µM | 3.8 µM
O=C(CCCc1ccc(N(CCCl)CCCl)cc1)NN[C@@H]1OC[C@@H](O)[C@H](O)[C@H]1O | 14.8 µM | 12 µM | 4.5 µM | 5.5 µM | 19 µM | 2.5 µM | 7.2 µM | > 100 µM | 3.9 µM | 26 µM
CON(CCCc1ccc(N(CCCl)CCCl)cc1)C1O[C@H](CO)[C@@H](O[C@@H]2O[C@H](CO)[C@H](O)[C@H](O)[C@H]2O)[C@H](O)[C@@H]1O (stereo not given in full) | 56 µM | 35 µM | 26 µM | 38 µM | 43 µM | 19.1 µM | 34 µM | 31 µM | 24 µM | 57.7 µM
CON(CCCc1ccc(N(CCCl)CCCl)cc1)C1O[C@@H](C)[C@H](OC(C)=O)[C@@H](OC(C)=O)[C@H]1OC(C)=O (stereo not given in full) | 3.5 µM | 3.9 µM | 3.2 µM | 4.6 µM | 4.5 µM | 3 µM | 4.3 µM | 3.7 µM | 5 µM | 7.8 µM
CON(CCCc1ccc(N(CCCl)CCCl)cc1)C1O[C@@H](C)[C@@H](O)[C@@H](O)[C@@H]1O (stereo not given in full) | 2.2 µM | 1.8 µM | 0.78 µM | 3 µM | 3.8 µM | 2 µM | 2.3 µM | 1.4 µM | 1.2 µM | 5.4 µM
CON(CCCc1ccc(N(CCCl)CCCl)cc1)C1C[C@H](O)[C@H](O)CO1 (stereo not given in full) | 2.6 µM | 2 µM | 0.96 µM | 2.6 µM | 4 µM | 2.1 µM | 2.6 µM | 2.3 µM | 3.7 µM | 5.8 µM
C=CCOC(=O)NC[C@H]1O[C@@H](N(CCCc2ccc(N(CCCl)CCCl)cc2)OC)[C@H](O)[C@@H](O)[C@@H]1O | 4.5 µM | 2.9 µM | 7.4 µM | 4.6 µM | 6.2 µM | 3.1 µM | 2.8 µM | 2.1 µM | 2.1 µM | 11 µM
